A word on the pA2: it is a measure of antagonist potency on a negative log scale. A low value points to a weaker antagonist.

The target of assay [1] is Adrenergic receptor alpha. The assay is described as follows: In vitro postsynaptic antagonist activity against Alpha adrenergic receptor in rat anococcygeus muscle. Type of assay: functional, tissue-based. Summed up:
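Rat anococcygeus muscle; cumulative noradrenaline concentration-response curves obtained as control and again with increasing concentrations of test agent present; postsynaptic α-antagonism expressed as pA2. Mean of three experiments ± SEM.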

In assay [2] the target is Adrenergic receptor alpha. The assay is described as follows: In vitro presynaptic antagonist activity against Alpha adrenergic receptor in rat vas deferens. Type of assay: functional, tissue-based. Summed up:
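Rat vas deferens under 0.1 Hz stimulation; cumulative clonidine concentration-response curves run with increasing concentrations of test agent to gauge presynaptic α-antagonism; pA2 reported. Mean of three experiments ± SEM.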

The test system of assay [3] is Rattus norvegicus. The assay is described as follows: In vivo threshold intravenous dose required to cause reversal of clonidine on blood pressure in pithed rat. In kind it is functional. Summed up:
(§1)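 Pithed rats given clonidine 30 μg/kg iv, which acts presynaptically (hypogastric nerve response) and postsynaptically (pressor response). Test agents were then injected iv to find the threshold dose reversing each clonidine action. Five rats per drug.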

The test system of assay [4] is Rattus norvegicus. The assay is described as follows: In vivo threshold intravenous dose required to cause reversal of clonidine on hypogastric nerves in pithed rat. Type of assay: functional, Hypogastric nerve. Summed up: as §1
The subject of assay [5] is Rattus norvegicus. The assay is described as follows: Percent change of mean arterial blood pressure in conscious DOCA Hypertensive rat at 2 hour, after administration of dose 10 mL (mg/kg po). Type of assay: functional. Summed up: (§2)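 Male DOCA (metacorticoid) hypertensive rats, conscious, with an aortic catheter implanted under halothane anaesthesia at least 48 h beforehand. Fasted 18 h, then dosed orally; saline vehicle 10 mL. Blood pressure recorded via pressure transducer with minimal restraint; a tachograph triggered by the pulse gave heart rate. Percent change from pre-dose control read at 1, 2, 3, 5 and 22 h.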

Assay [6] deals with Rattus norvegicus. Description: Percent change of mean arterial blood pressure in conscious DOCA Hypertensive rat at 22 hour, after administration of dose 10 mL (mg/kg po). In kind it is functional. Summed up:
as §2

In assay [7] the test system is Rattus norvegicus. The assay is described as follows: Percent change of mean arterial blood pressure in conscious DOCA Hypertensive rat at 3 hour, after administration of dose 10 mL (mg/kg po). In kind it is functional. Summed up: as §2
Assay [8] deals with Rattus norvegicus. The assay is described as follows: Percent change of mean arterial blood pressure in conscious DOCA Hypertensive rat at 5 hour, after administration of dose 10 mL (mg/kg po). In kind it is functional. The procedure, abridged:
as §2

For assay [9], the system named is Rattus norvegicus. The assay is described as follows: Percent change of heart rate in conscious DOCA Hypertensive rat at 1 hour after administration of dose of 10 mL (mg/kg po). In kind it is functional. Summed up:
as §2

Assay [10] concerns Rattus norvegicus. Description: Percent change of heart rate in conscious DOCA Hypertensive rat at 22 hour after administration of dose of 10 mL (mg/kg po). Type of assay: functional. The procedure, abridged:
as §2

Assay [11] deals with Rattus norvegicus. The assay is described as follows: Percent change of heart rate in conscious DOCA Hypertensive rat at 3 hour after administration of dose of 10 mL (mg/kg po). In kind it is functional. The procedure, abridged:
as §2

The test system of assay [12] is Rattus norvegicus. The assay is described as follows: Percent change of heart rate in conscious DOCA Hypertensive rat at 5 hour after administration of dose of 10 mL (mg/kg po). Type of assay: functional. Summed up:
as §2

Assay [13] has as its system Rattus norvegicus. Description: Percent change of mean arterial blood pressure in conscious DOCA Hypertensive rat at 1 hour, after administration of dose 10 mL (mg/kg po). Type of assay: functional. The procedure, abridged:
as §2

In assay [14] the test system is Rattus norvegicus. The assay is described as follows: Percent change of heart rate in conscious DOCA Hypertensive rat at 2 hour after administration of dose of 10 mL (mg/kg po). In kind it is functional. Summed up: as §2

Bounds are passed on as bounds.

As to `CCCC/N=C(\N)Nc1nncc2ccccc12`, the figures for the pA2 in assay [1] and in assay [2] were 5.2 and 6.6, respectively. Moreover, the Dose in the assay with Rattus norvegicus [3] and in the assay on Rattus norvegicus [4] was 1 mg/kg each time. For the same compound, the Change with Rattus norvegicus [5] was -10%; in the assay on Rattus norvegicus [6], 8%; in the assay on Rattus norvegicus [7], -12%; in the assay on Rattus norvegicus [8], -9%; in the assay on Rattus norvegicus [9] it was 14%; in the assay with Rattus norvegicus [10], 11%. The Change is 21% in the assay on Rattus norvegicus [11], 18% with Rattus norvegicus [12], -10% in the assay on Rattus norvegicus [13] and 19% in the assay with Rattus norvegicus [14].
Consider `c1ccc2c(NC3=NCCN3)nncc2c1`, for which the results for the pA2 in assay [1] and in assay [2] were 4.8 and 6, respectively. In addition, the Dose in the assay with Rattus norvegicus [3] is 0.3 mg/kg; with Rattus norvegicus [4], 3 mg/kg.
`NNc1nncc2ccccc12` [HYDRALAZINE]: the Change is -45% in the assay on Rattus norvegicus [5]; -15% in the assay on Rattus norvegicus [6]; -44% in the assay with Rattus norvegicus [7]; -39% with Rattus norvegicus [8]; -5% in the assay on Rattus norvegicus [9]; 8% in the assay with Rattus norvegicus [10]. For the same compound, the Change in the assay on Rattus norvegicus [11] is reported as 2%; with Rattus norvegicus [12], 11%; in the assay on Rattus norvegicus [13], -47%; with Rattus norvegicus [14], -1%.
On to `Nc1nnc2c3ccccc3cnn12`, for which the Change is listed as -19% with Rattus norvegicus [5]; -3% in the assay with Rattus norvegicus [6]; -20% with Rattus norvegicus [7]; -23% in the assay with Rattus norvegicus [8]; 8% with Rattus norvegicus [9]; 7% in the assay on Rattus norvegicus [10]. The Change in the assay with Rattus norvegicus [11] is recorded as 6%; in the assay with Rattus norvegicus [12] it was 2%; in the assay with Rattus norvegicus [13], -14%; in the assay on Rattus norvegicus [14] it was 7%.
With `CNc1nnc2c3ccccc3cnn12`, the Change with Rattus norvegicus [5] was -13%; in the assay with Rattus norvegicus [6] it was 4%; in the assay with Rattus norvegicus [7], -12%; in the assay on Rattus norvegicus [8], -5%; in the assay with Rattus norvegicus [9], -23%; with Rattus norvegicus [10], -10%. Besides, the Change in the assay on Rattus norvegicus [11] is -25%; with Rattus norvegicus [12], -25%; in the assay on Rattus norvegicus [13], -12%; with Rattus norvegicus [14], -25%.
Consider `CCCC/N=C(/N)Nc1nc2ccccc2nc1C`, for which the pA2 was < 5.5 in assay [1] and 6.3 in [2]. Moreover, the Dose with Rattus norvegicus [3] and in the assay with Rattus norvegicus [4] was >1 mg/kg each time. Further, the Change in the assay with Rattus norvegicus [5] is on record as -5%; with Rattus norvegicus [6], 20%; with Rattus norvegicus [7], 0%; with Rattus norvegicus [8] it was 5%; in the assay on Rattus norvegicus [9], 3%; in the assay with Rattus norvegicus [10] it was 2%. Further, the Change in the assay on Rattus norvegicus [11] is -5%; in the assay on Rattus norvegicus [12], -4%; in the assay with Rattus norvegicus [13] it was -3%; in the assay with Rattus norvegicus [14] it was -2%.
In the case of `N=C(N)Nc1nncc2ccccc12`, the pA2 in assay [1] came to 4.9; in assay [2] it was 5.7. Also, the Dose worked out at 1 mg/kg in the assay on Rattus norvegicus [3] and 3 mg/kg with Rattus norvegicus [4]. Also, the Change with Rattus norvegicus [5] is given as -20%; in the assay with Rattus norvegicus [6], 4%; in the assay on Rattus norvegicus [7] it was -24%; in the assay with Rattus norvegicus [8], -20%; in the assay on Rattus norvegicus [9] it was 2%; in the assay on Rattus norvegicus [10], 3%. The Change in the assay on Rattus norvegicus [11] is 7%; in the assay with Rattus norvegicus [12], 1%; with Rattus norvegicus [13], -22%; in the assay on Rattus norvegicus [14] it was -14%.
Take `Cc1ccc(N(CC2=NCCN2)c2cccc(O)c2)cc1` [PHENTOLAMINE]: the Dose in the assay on Rattus norvegicus [3] and in the assay on Rattus norvegicus [4] was 0.03 mg/kg in each case. Besides, the Change in the assay with Rattus norvegicus [5] is reported as -34%; in the assay on Rattus norvegicus [6], 6%; in the assay with Rattus norvegicus [7], -33%; in the assay on Rattus norvegicus [8], -22%; with Rattus norvegicus [9], 21%; in the assay with Rattus norvegicus [10] it was 7%. In addition, the Change is on record as 18% with Rattus norvegicus [11], 11% in the assay with Rattus norvegicus [12], -41% in the assay with Rattus norvegicus [13] and 22% with Rattus norvegicus [14].
